# Columns and labels:
# [1] = Cytotoxicity against human HEL cells assessed as altered cell morphology; type: cell-based
# Outline: (§1)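 Uninfected cell cultures run alongside the antiviral assays, exposed to serial compound dilutions and incubated at 37 °C for 2–4 days. Toxicity was scored microscopically and reported as the minimum cytotoxic concentration (MCC), the lowest concentration causing a detectable change in normal cell morphology.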
# HeLa = assay: Cytotoxicity against human HeLa cells assessed as cell viability by MTS assay; type: cell-based; conditions: hela
# Outline: (§2)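 Uninfected cultures were run in parallel with the antiviral assays. Viability was read by colorimetric formazan MTS assay.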
# MDCK = assay: Cytotoxicity against MDCK cells assessed as cell viability by MTS assay; type: cell-based, Canis lupus familiaris; conditions: dog, mdck; outline: as §2
# Human respirovirus 3 = assay: Antiviral activity against parainfluenza-3 virus infected in african green monkey Vero cells assessed as inhibition of virus induced cytopathicity after 2 to 4 days by MTS assay; type: functional, organism-based; conditions: Human respirovirus 3, Vero
# Vaccinia virus = assay: Antiviral activity against Vaccinia virus infected in HEL cells assessed as inhibition of virus induced cytopathicity after 2 to 4 days by MTS assay; type: functional, organism-based; conditions: Orthopoxvirus vaccinia
# Bacillus subtilis = assay: Antimicrobial activity against Bacillus subtilis after 24 hrs by tube dilution method; type: functional
# Outline: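 Serial dilutions in double-strength nutrient broth (I.P.) with ciprofloxacin as reference, tube dilution, incubated 37 °C for 24 h. MIC is the lowest concentration that inhibited growth.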
# Coxsackievirus B4 [2] = assay: Antiviral activity against Coxsackie virus B4 infected in african green monkey Vero cells assessed as inhibition of virus induced cytopathicity after 2 to 4 days by MTS assay; type: functional, organism-based; conditions: Enterovirus B
# Candida albicans = assay: Antimicrobial activity against Candida albicans after 48 hrs by tube dilution method; type: functional
# Escherichia coli = assay: Antimicrobial activity against Escherichia coli after 24 hrs by tube dilution method; type: functional
# Coxsackievirus B4 [3] = assay: Antiviral activity against coxsackievirus B4 infected in human HeLa cells assessed as inhibition of virus induced cytopathicity after 2 to 4 days by MTS assay; type: functional, organism-based; conditions: Enterovirus B
# [4] = system: Vesicular stomatitis virus; assay: Antiviral activity against Vesicular stomatitis virus infected in human HeLa cells assessed as inhibition of virus induced cytopathicity by visual scoring of CPE; type: functional, organism-based
# [5] = system: Mammalian orthoreovirus 1; assay: Antiviral activity against Reovirus 1 virus infected in african green monkey Vero cells assessed as inhibition of virus induced cytopathicity after 2 to 4 days by MTS assay; type: functional, organism-based; conditions: Mammalian orthoreovirus 1, Vero
# [6] = system: Respiratory syncytial virus; assay: Antiviral activity against Respiratory syncytial virus infected in human HeLa cells assessed as inhibition of virus induced cytopathicity after 2 to 4 days by MTS assay; type: functional, organism-based
# [7] = Cytotoxicity against african green monkey Vero cells assessed as altered cell morphology; type: cell-based; conditions: chlorocebus sabaeus; outline: as §1
# Human alphaherpesvirus 1 [8] = assay: Antiviral activity against thymidine kinase deficient acyclovir-resistant Herpes simplex virus 1 KOS infected in HEL cells assessed as inhibition of virus induced cytopathicity after 2 to 4 days by MTS assay; type: functional, organism-based; conditions: Human alphaherpesvirus 1, KOS
# Coxsackievirus B4 [9] = assay: Antiviral activity against coxsackievirus B4 infected in human HeLa cells assessed as inhibition of virus induced cytopathicity by visual scoring of CPE; type: functional, organism-based; conditions: Enterovirus B
# Felid alphaherpesvirus 1 = assay: Antiviral activity against Feline herpesvirus 1 infected in cat CRFK cells assessed as inhibition of virus induced cytopathicity after 2 to 4 days by MTS assay; type: functional, organism-based; conditions: Felid alphaherpesvirus 1, CRFK
# Sindbis virus = assay: Antiviral activity against Sindbis virus infected in african green monkey Vero cells assessed as inhibition of virus induced cytopathicity after 2 to 4 days by MTS assay; type: functional, organism-based
# Influenza B virus [10] = assay: Antiviral activity against Influenza B virus infected in MDCK cells assessed as inhibition of virus induced cytopathicity after 2 to 4 days by MTS assay; type: functional, organism-based
# [11] = system: Vesicular stomatitis virus; assay: Antiviral activity against Vesicular stomatitis virus infected in HEL cells assessed as inhibition of virus induced cytopathicity after 2 to 4 days by MTS assay; type: functional, organism-based
# Influenza A virus [12] = assay: Antiviral activity against Influenza A H3N2 virus subtype infected in MDCK cells assessed as inhibition of virus induced cytopathicity by visual scoring of CPE; type: functional, organism-based
# Aspergillus niger = assay: Antimicrobial activity against Aspergillus niger after 7 days by tube dilution method; type: functional; conditions: 168 h
# Feline coronavirus = assay: Antiviral activity against Feline coronavirus infected in cat CRFK cells assessed as inhibition of virus induced cytopathicity after 2 to 4 days by MTS assay; type: functional, organism-based; conditions: Alphacoronavirus 1, CRFK
# [13] = Cytotoxicity against human HeLa cells assessed as altered cell morphology; type: cell-based; outline: as §1
# Staphylococcus aureus = assay: Antimicrobial activity against Staphylococcus aureus after 24 hrs by tube dilution method; type: functional
# Human alphaherpesvirus 1 [14] = assay: Antiviral activity against Herpes simplex virus 1 KOS infected in HEL cells assessed as inhibition of virus induced cytopathicity after 2 to 4 days by MTS assay; type: functional, organism-based; conditions: Human alphaherpesvirus 1, KOS
# Punta Toro virus = assay: Antiviral activity against Punta Toro virus infected in african green monkey Vero cells assessed as inhibition of virus induced cytopathicity after 2 to 4 days by MTS assay; type: functional, organism-based
# Influenza A virus [15] = assay: Antiviral activity against Influenza A H3N2 virus subtype infected in MDCK cells assessed as inhibition of virus induced cytopathicity after 2 to 4 days by MTS assay; type: functional, organism-based
# [16] = system: Vesicular stomatitis virus; assay: Antiviral activity against Vesicular stomatitis virus infected in human HeLa cells assessed as inhibition of virus induced cytopathicity after 2 to 4 days by MTS assay; type: functional, organism-based
# Human alphaherpesvirus 2 = assay: Antiviral activity against Herpes simplex virus 2 G infected in HEL cells assessed as inhibition of virus induced cytopathicity after 2 to 4 days by MTS assay; type: functional, organism-based; conditions: Human alphaherpesvirus 2, strain G
# Influenza B virus [17] = assay: Antiviral activity against Influenza B virus infected in MDCK cells assessed as inhibition of virus induced cytopathicity by visual scoring of CPE; type: functional, organism-based
# [18] = system: Respiratory syncytial virus; assay: Antiviral activity against Respiratory syncytial virus infected in human HeLa cells assessed as inhibition of virus induced cytopathicity by visual scoring of CPE; type: functional, organism-based
# [19] = Cytotoxicity against MDCK cells assessed as altered cell morphology; type: cell-based, Canis lupus familiaris; conditions: dog; outline: as §1
# [20] = Cytotoxicity against cat CRFK cells assessed as cell viability by MTS assay; type: cell-based, Felis catus; conditions: crfk; outline: as §2
SMILES,MCC [1],CC50 (HeLa),CC50 (MDCK),EC50 (Human respirovirus 3),EC50 (Vaccinia virus),MBC (Bacillus subtilis),EC50 (Coxsackievirus B4 [2]),MFC (Candida albicans),MBC (Escherichia coli),EC50 (Coxsackievirus B4 [3]),EC50 [4],EC50 [5],EC50 [6],MCC [7],EC50 (Human alphaherpesvirus 1 [8]),EC50 (Coxsackievirus B4 [9]),EC50 (Felid alphaherpesvirus 1),EC50 (Sindbis virus),EC50 (Influenza B virus [10]),EC50 [11],also measured
C=C(C)C(=O)n1c(-c2ccc(S(=O)(=O)O)cc2)nc2ccccc21,> 100 µg/mL,> 100 µg/mL,> 100 µg/mL,> 100 µg/mL,> 100 µg/mL,12.5 µg/mL,> 100 µg/mL,> 50 µg/mL,12.5 µg/mL,> 100 µg/mL,> 100 µg/mL,> 100 µg/mL,> 100 µg/mL,> 100 µg/mL,> 100 µg/mL,> 100 µg/mL,> 100 µg/mL,> 100 µg/mL,> 100 µg/mL,> 100 µg/mL,EC50 (Influenza A virus [12]): > 100 µg/mL; MFC (Aspergillus niger): > 50 µg/mL; EC50 (Feline coronavirus): > 100 µg/mL; MCC [13]: > 100 µg/mL; MBC (Staphylococcus aureus): 6.25 µg/mL; EC50 (Human alphaherpesvirus 1 [14]): > 100 µg/mL; EC50 (Punta Toro virus): > 100 µg/mL; EC50 (Influenza A virus [15]): > 100 µg/mL; EC50 [16]: > 100 µg/mL; EC50 (Human alphaherpesvirus 2): > 100 µg/mL; EC50 (Influenza B virus [17]): > 100 µg/mL; EC50 [18]: > 100 µg/mL; MCC [19]: > 100 µg/mL; CC50 [20]: > 100 µg/mL
CCCCCCCC/C=C/CCCCCCCC(=O)n1c(-c2ccc(S(=O)(=O)O)cc2)nc2ccccc21,> 100 µg/mL,> 100 µg/mL,> 100 µg/mL,> 100 µg/mL,> 100 µg/mL,50 µg/mL,> 100 µg/mL,50 µg/mL,3.12 µg/mL,> 100 µg/mL,> 100 µg/mL,> 100 µg/mL,> 100 µg/mL,> 100 µg/mL,> 100 µg/mL,> 100 µg/mL,> 100 µg/mL,> 100 µg/mL,> 100 µg/mL,> 100 µg/mL,EC50 (Influenza A virus [12]): > 100 µg/mL; MFC (Aspergillus niger): > 50 µg/mL; EC50 (Feline coronavirus): > 100 µg/mL; MCC [13]: > 100 µg/mL; MBC (Staphylococcus aureus): 12.5 µg/mL; EC50 (Human alphaherpesvirus 1 [14]): > 100 µg/mL; EC50 (Punta Toro virus): > 100 µg/mL; EC50 (Influenza A virus [15]): > 100 µg/mL; EC50 [16]: > 100 µg/mL; EC50 (Human alphaherpesvirus 2): > 100 µg/mL; EC50 (Influenza B virus [17]): > 100 µg/mL; EC50 [18]: > 100 µg/mL; MCC [19]: > 100 µg/mL; CC50 [20]: > 100 µg/mL
O=C(c1ccc(Cl)cc1)n1c(-c2ccc(S(=O)(=O)O)cc2)nc2ccccc21,> 100 µg/mL,> 100 µg/mL,> 100 µg/mL,> 100 µg/mL,> 100 µg/mL,> 50 µg/mL,> 100 µg/mL,> 50 µg/mL,1.56 µg/mL,> 100 µg/mL,> 100 µg/mL,> 100 µg/mL,> 100 µg/mL,> 100 µg/mL,> 100 µg/mL,> 100 µg/mL,> 100 µg/mL,> 100 µg/mL,> 100 µg/mL,> 100 µg/mL,EC50 (Influenza A virus [12]): > 100 µg/mL; MFC (Aspergillus niger): > 50 µg/mL; EC50 (Feline coronavirus): > 100 µg/mL; MCC [13]: > 100 µg/mL; MBC (Staphylococcus aureus): 25 µg/mL; EC50 (Human alphaherpesvirus 1 [14]): > 100 µg/mL; EC50 (Punta Toro virus): > 100 µg/mL; EC50 (Influenza A virus [15]): > 100 µg/mL; EC50 [16]: > 100 µg/mL; EC50 (Human alphaherpesvirus 2): > 100 µg/mL; EC50 (Influenza B virus [17]): > 100 µg/mL; EC50 [18]: > 100 µg/mL; MCC [19]: > 100 µg/mL; CC50 [20]: > 100 µg/mL

# Source: ChEMBL document CHEMBL1629526, “4-[1-(Substituted aryl/alkyl carbonyl)-benzoimidazol-2-yl]-benzenesulfonic acids: synthesis, antimicrobial activity, QSAR studies, and antiviral evaluation” (Eur J Med Chem, 2010)
